Consider 20 compounds from ChEMBL document CHEMBL1153848, “Design and synthesis of azolopyrimidoquinolines, pyrimidoquinazolines as anti-oxidant, anti-inflammatory and analgesic activities” (2009).

For test [1], the system named is Mus musculus. Kind of test: Central analgesic activity in Swiss albino mouse assessed as thermal stimuli reaction time at 20 mg/kg, po after 30 mins by hot plate method. Format: functional. The method in brief:
(§1)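 Swiss mice of both sexes (25–30 g), six per group, on a hot plate held at 53 ± 0.5 °C. Latency was timed to hind-paw licking or jumping, with a 60 s cut-off. It was measured before dosing, then at 15, 30, 60 and 90 min after an oral aqueous suspension at 20 mg/kg. Controls were untreated; oral diclofenac sodium 20 mg/kg was the reference.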
For orientation: In hot-plate and tail-flick tests a longer latency is read as antinociception.

In test [2] the test system is Brain. The test is described as follows: Antioxidant activity in Sprague-Dawley rat brain assessed as inhibition of lipid peroxidation. Format: functional, tissue-based.
Test [3] deals with Rattus norvegicus. Kind of test: Antiinflammatory activity in Sprague-Dawley rat assessed as protection against carrageenan-induced hind paw edema at 20 mg/kg, po administered 1 hr before carrageenan challenge measured after 1 hr. It counts as functional. The essentials: (§2)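 Adult female albino rats (150–180 g), fasted 18 h, six per group. Aqueous suspension in distilled water given orally at 20 mg/kg 1 h before subplantar injection of 0.1 mL 1% w/v carrageenan into the left hind paw. Vehicle controls got 0.5 mL water; diclofenac sodium 20 mg/kg po was the reference. Paw volume was measured by mercury plethysmometer before injection and hourly for 4 h. Inhibition = (Ec−Et)/Ec, with edema = (Vt−V0)/V0.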

The subject of test [4] is Rattus norvegicus. Kind of test: Antiinflammatory activity in Sprague-Dawley rat assessed as protection against carrageenan-induced hind paw edema at 20 mg/kg, po administered 1 hr before carrageenan challenge measured after 2 hrs. It counts as functional. The essentials: as §2
Test [5] has as its system Mus musculus. The test is described as follows: Central analgesic activity in Swiss albino mouse assessed as thermal stimuli reaction time at 20 mg/kg, po after 60 mins by hot plate method. It counts as functional. The essentials:
as §1

The test system of test [6] is Kidney. The test is described as follows: Antioxidant activity in Sprague-Dawley rat kidney assessed as inhibition of lipid peroxidation. It counts as functional, tissue-based.
Test [7] concerns Mus musculus. Kind of test: Peripheral analgesic activity in Swiss albino mouse assessed as protection against acetic acid-induced writhing response at 20 mg/kg, po administered 30 mins before acetic acid challenge measured after 1 hr relative to control. It counts as functional. Background: Writhing tests count abdominal constrictions after an irritant is injected.
The test system of test [8] is Mus musculus. Kind of test: Central analgesic activity in Swiss albino mouse assessed as thermal stimuli reaction time at 20 mg/kg, po after 90 mins by hot plate method. Format: functional. The essentials:
as §1

In test [9] the test system is Rattus norvegicus. Kind of test: Antiinflammatory activity in Sprague-Dawley rat assessed as protection against carrageenan-induced hind paw edema at 20 mg/kg, po administered 1 hr before carrageenan challenge measured after 3 hrs. Format: functional. The essentials: as §2
For orientation: The carrageenan paw model is a standard test of acute inflammation.

The test system of test [10] is Mus musculus. Kind of test: Peripheral analgesic activity in Swiss albino mouse assessed as protection against acetic acid-induced writhing response at 20 mg/kg, po administered 30 mins before acetic acid challenge measured after 3 hrs relative to control. Format: functional.
The subject of test [11] is Mus musculus. The test is described as follows: Peripheral analgesic activity in Swiss albino mouse assessed as protection against acetic acid-induced writhing response at 20 mg/kg, po administered 30 mins before acetic acid challenge measured after 2 hrs relative to control. It counts as functional.
Test [12] concerns Mus musculus. The test is described as follows: Peripheral analgesic activity in Swiss albino mouse assessed as protection against acetic acid-induced writhing response at 20 mg/kg, po administered 30 mins before acetic acid challenge measured after 30 mins relative to control. Format: functional.
The nature of test [13]: Antioxidant activity in Sprague-Dawley rat erythrocytes assessed as peroxyl radical-induced hemolysis after 1 hr. Format: functional, Erythrocyte.
The nature of test [14]: Antioxidant activity assessed as ABTS radical scavenging activity at 2 mM. It counts as functional. The essentials: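 ABTS radical scavenging, read as the fall in colour absorbance after MeOH/phosphate buffer (1:1) is added. % inhibition = (A_control − A_test)/A_control × 100. The negative control uses MeOH/phosphate buffer (1:1) in place of compound, the blank omits ABTS, and ascorbic acid is the positive control.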

Active and inactive are the calls of the source.

The inhibition is the relative decrease from the control value, in per cent.

As for `CSC1=Nc2nc3c(c(-c4ccc(Cl)cc4)c2C(N2CCNCC2)N1)CCC/C3=C/c1ccc(Cl)cc1` (stereo not drawn), the Activity in [1] is given as 7.93 min; in test [3], 43.1%; in test [4], 52%; in test [5], 10.15 min; in [7], 50%; in test [8], 11.5 min. In addition, the Activity in [9] turned out to be 42%; in [10] it was 30.5%; in [11] it was 49.4%; in test [12], 49.5%. For the same compound, the result in test [2] and in test [6] was Active.

As to `O=c1c2c(-c3ccc(Cl)cc3)c3c(nc2nc2sc4c(n12)ONC4c1ccccc1)/C(=C\c1ccc(Cl)cc1)CCC3` (stereo not drawn), the Activity in [1] is recorded as 7.08 min; in [3], 49.6%; in [4], 57.1%; in [5], 9.52 min; in test [13], 9.39%; in [7], 53%. For the same compound, the Activity in test [8] was determined as 12.68 min; in test [9] it was 34.8%; in test [10] it was 36.5%; in test [11], 59.3%; in [12], 46.7%. Also, the result in test [2] and in test [6] was Active. For the same compound, the inhibition in [14] worked out at 33.3%.

On to `Nc1ccc(/C=C2/CCCc3c2nc2nc4sc5c(n4c(=O)c2c3-c2ccc(Cl)cc2)ONC5c2cccs2)cc1` (stereo not drawn), for which the outcome in [2] and in test [6] was Active. In addition, in [13], the Activity turned out to be 4.64%. The inhibition in [14] was found to be 29.6%.

With `O=C([O-])Cc1ccccc1Nc1c(Cl)cccc1Cl.[Na+]` [DICLOFENAC SODIUM], the Activity in test [1] amounted to 10 min; in test [3], 52.4%; in test [4] it was 60.3%; in test [5], 11.4 min; in [7] it was 55.2%; in test [8], 13.2 min. For the same compound, the Activity in [9] is on record as 42%; in test [10] it was 39%; in test [11], 62%; in test [12], 46%.

`COc1ccc(/C=C/C(=O)c2sc3nc4nc5c(c(-c6ccc(Cl)cc6)c4c(=O)n3c2C)CCC/C5=C/c2ccc(Cl)cc2)cc1`: the result in test [2] and in test [6] was Active. Moreover, in test [13], the Activity came out at 5.9%. In addition, the inhibition in test [14] stood at 22.2%.

In the case of `COc1ccc(C2NOc3c2sc2nc4nc5c(c(-c6ccc(Cl)cc6)c4c(=O)n32)CCC/C5=C/c2ccc(Cl)cc2)cc1` (stereo not drawn), the outcome in test [2] and in test [6] was Active. The Activity in test [13] was found to be 7.27%. Besides, the inhibition in test [14] turned out to be 24.1%.

Regarding `CCSc1nc2nc3c(c(-c4ccc(Cl)cc4)c2c(=O)[nH]1)CCC/C3=C/c1ccc(Cl)cc1`, the result in [2] and in test [6] was Active. Besides, in test [13], the Activity is 5.6%. The inhibition in [14] turned out to be 37%.

Regarding `CCSc1nc2nc3c(c(-c4ccc(Cl)cc4)c2c(=O)n1CC)CCC/C3=C/c1ccc(Cl)cc1`, the result in test [2] and in test [6] was Active. For the same compound, in [13], the Activity turned out to be 30.75%. Besides, in test [14], the inhibition came to 35.2%.

For `COc1ccc(NC2NC(SC)=Nc3nc4c(c(-c5ccc(Cl)cc5)c32)CCC/C4=C/c2ccc(Cl)cc2)cc1` (stereo not drawn), the Activity in [1] was 8.62 min; in test [3], 39.8%; in [4], 42.3%; in test [5] it was 9.06 min; in test [7], 52%; in test [8], 9.22 min. Further, the Activity in test [9] is given as 25.3%; in [10], 37.3%; in test [11] it was 49.3%; in test [12], 41.5%. Also, the outcome in [2] and in test [6] was Active.

As for `C/C(=N/O)c1sc2nc3nc4c(c(-c5ccc(Cl)cc5)c3c(=O)n2c1C)CCC/C4=C/c1ccc(Cl)cc1`, the outcome in [2] and in test [6] was Active. For the same compound, the Activity in test [13] is 7.22%. For the same compound, the inhibition in test [14] came to 48.1%.

With `Nc1ccc(/C=C2/CCCc3c2nc2nc4s/c(=C\c5cccs5)c(=O)n4c(=O)c2c3-c2ccc(N)cc2)cc1`, the result in test [2] and in test [6] was Active. Also, in test [13], the Activity is 6.36%. For the same compound, the inhibition in test [14] turned out to be 25.9%.

As to `COc1ccc(/C=c2\sc3nc4nc5c(c(-c6ccc(Cl)cc6)c4c(=O)n3c2=O)CCC/C5=C/c2ccc(Cl)cc2)cc1`, the result in test [2] and in test [6] was Active. Further, the Activity in [13] turned out to be 4.54%. Also, in [14], the inhibition came out at 33.3%.

Consider `NNc1nc2nc3c(c(-c4ccc(Cl)cc4)c2c(=O)[nH]1)CCC/C3=C/c1ccc(Cl)cc1`, for which the outcome in [2] and in [6] was Active.

For `CSc1nc2nc3c(c(-c4ccc(Cl)cc4)c2c(=O)n1C)CCC/C3=C/c1ccc(Cl)cc1`, the outcome in [2] and in test [6] was Active. In addition, the Activity in test [13] is reported as 4.09%. The inhibition in test [14] came to 31.5%.

Regarding `CSC1=Nc2nc3c(c(-c4ccc(Cl)cc4)c2C(N2CCOCC2)N1)CCC/C3=C/c1ccc(Cl)cc1` (stereo not drawn), the Activity in [1] came to 8.65 min; in test [3], 39.2%; in test [4], 47.1%; in test [5] it was 10.98 min; in test [7], 47%; in test [8], 11.12 min. In addition, the Activity in test [9] amounted to 37.3%; in [10] it was 27.8%; in test [11] it was 45.2%; in test [12], 45.2%. Also, the result in test [2] and in test [6] was Active.

On to `O=c1[nH]c(=S)[nH]c2nc3c(c(-c4ccc(Cl)cc4)c12)CCC/C3=C\c1ccc(Cl)cc1`, for which the result in [2] and in [6] was Active. For the same compound, the Activity in [13] is on record as 8.33%. For the same compound, the inhibition in test [14] was 44.4%.

For `O=C(CSc1nc2nc3c(c(-c4ccc(Cl)cc4)c2c(=O)[nH]1)CCC/C3=C/c1ccc(Cl)cc1)c1ccccc1`, the outcome in test [2] and in test [6] was Active. Also, the Activity in test [13] is given as 6.51%. Moreover, in [14], the inhibition is 33.3%.

Consider `CCSc1nc2nc3c(c(-c4ccc(Cl)cc4)c2c(=O)n1C)CCC/C3=C/c1ccc(Cl)cc1`, for which the result in test [2] and in test [6] was Active. Moreover, the Activity in test [13] was 5.3%. In [14], the inhibition amounted to 31.5%.

Take `CN(C)c1ccc(/C=c2\sc3nc4nc5c(c(-c6ccc(Cl)cc6)c4c(=O)n3c2=O)CCC/C5=C/c2ccc(Cl)cc2)cc1`: the result in [2] and in test [6] was Active. Moreover, the Activity in [13] is 7.27%. Also, in test [14], the inhibition is 37%.

Regarding `CC(=O)CSc1nc2nc3c(c(-c4ccc(Cl)cc4)c2c(=O)[nH]1)CCC/C3=C/c1ccc(Cl)cc1`, the outcome in test [2] and in [6] was Active. Besides, the Activity in [13] amounted to 8.33%. In test [14], the inhibition came to 35.2%.
